Screening results (PubChem)
MEX-5 binding: C. elegans MEX-5 TCR-2 RNA binding activity. Q9XUB2. MEX-5/FITC-TCR2 RNA binding, fluorescence polarization; active compounds read low. activity score (negative = inhibition of binding), % at 10 µM. actives 0.38% (n = 300,000);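 active = inhibition past about -25% in most replicates, and total fluorescence under double the plate's negative control median, limit read from the data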
Target sequence (Q9XUB2 whole entry, looked up): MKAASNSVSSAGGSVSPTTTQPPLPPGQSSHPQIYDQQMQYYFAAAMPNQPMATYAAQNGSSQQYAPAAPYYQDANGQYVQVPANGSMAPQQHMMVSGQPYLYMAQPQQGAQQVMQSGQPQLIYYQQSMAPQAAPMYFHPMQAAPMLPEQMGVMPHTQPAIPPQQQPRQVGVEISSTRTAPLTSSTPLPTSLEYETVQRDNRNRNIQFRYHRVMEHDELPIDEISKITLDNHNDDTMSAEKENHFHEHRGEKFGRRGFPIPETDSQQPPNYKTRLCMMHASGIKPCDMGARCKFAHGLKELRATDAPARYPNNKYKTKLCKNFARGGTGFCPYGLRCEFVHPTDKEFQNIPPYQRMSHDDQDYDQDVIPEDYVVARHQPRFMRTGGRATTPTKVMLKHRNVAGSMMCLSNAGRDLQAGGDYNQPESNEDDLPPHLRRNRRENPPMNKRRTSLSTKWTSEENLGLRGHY
GRK2 aptamer HTS: blocks RNA aptamer binding to human GRK2; P25098; bead flow cytometry, FAM-aptamer displacement from GRK2; inhibition of aptamer binding, % at 10 µM; actives 0.59% (n = 330,000); AID 488847;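 active = inhibition of aptamer binding above 40%, roughly 3 SD of noise, on plates passing a quality check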;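 note: median bead fluorescence of bound FAM aptamer so fluorescent compounds give negative values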
C-LANA FP: KSHV C-LANA DNA binding inhibition | AID 504423 | MBP-C-LANA/FAM-LBS DNA binding, fluorescence polarization | actives 0.078% (n = 340,000) | inhibition, % at 9 µM;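 active = highest replicate inhibition at or above 60% at 9 µM, even if other replicates fall short; inactive = all replicates below 60% inhibition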
T cell modulator: T cell immune modulators affecting CD8 T cell-vesicle binding | response (vesicle binding), % at 7 µM | actives 0.068% (n = 330,000) | 2C CD8+ T cell-vesicle binding, flow cytometry; active compounds read low | AID 2052;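 active = response, share of CD8 T cells binding vesicles, and their 90th percentile fluorescence all below set limits, cut at about 80% in these data, passing the limit was not always enough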;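 note: values below 100% mean blocked vesicle binding to the CD8+ T cells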
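incubation = binding step 1.5 h, 37 °C, antibody labelling 20 min, ice | test system = 2C mouse CD8+ T cells | read-out basis = percent CD8+ FL2 mean versus row control | controls = Peptide-free naked vesicles (low) and QL9 vesicles with 0.7% DMSO vehicle (high) | detection = flow cytometry of vesicle-bound cells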
Keap1-Nrf2 PPI: Keap1-Nrf2 (human) interaction inhibition. Q14145. Keap1 Kelch-Nrf2 peptide fluorescence polarization, 1536-well. inhibition, % at 9.4 µM. actives 0.15% (n = 340,000); in the data active = inhibition above about 12%;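 note: human Keap1 Kelch domain with fluorescein labeled Nrf2 9mer peptide probe; higher means more block of Keap1 binding to Nrf2 peptide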
EBV gp42 block: EBV gp42 inhibition; inhibition, % (tested at 21.74 µM); actives 0.42% (n = 220,000); Fluorescence polarization binding assay, mP read-out; in the data active = inhibition above about 50%
Target sequence (Q1HVG2 whole entry, looked up): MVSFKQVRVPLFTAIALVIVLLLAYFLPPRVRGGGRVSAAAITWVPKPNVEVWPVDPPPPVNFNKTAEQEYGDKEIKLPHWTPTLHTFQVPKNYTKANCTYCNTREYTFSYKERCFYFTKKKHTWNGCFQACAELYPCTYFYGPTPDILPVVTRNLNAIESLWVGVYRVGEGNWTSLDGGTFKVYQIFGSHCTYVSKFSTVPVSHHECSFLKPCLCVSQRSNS
GRK2 inh confirm: human GRK2 inhibition confirmation, cherry pick 1; shares compounds with GRK2 aptamer HTS; bead-bound GRK2, FAM-aptamer displacement, flow cytometry; aptamer displacement, % at 10 µM; actives 4% (n = 2,000);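 active = aptamer displacement above 40%, near three times the noise of non-fluorescent compounds, on plates passing quality checks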;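 note: negative values mostly reflect intrinsic compound fluorescence rather than true enhancement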
Aptamer quench: counter-screen for GRK2 aptamer inhibitors: fluorescent aptamer quenchers. AID 504521. fluorescence change (kMESF span), kMESF (no concentration beside the values). 110 tested, under 10 active. shares compounds with GRK2 aptamer HTS. Fluorescent RNA aptamer beads, quenching, flow cytometry; active compounds read high;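 active = compounds whose bead fluorescence drops by more than 37 kMESF across the dose range, marking them as dye quenchers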
Aptamer quench SP: aptamer fluorescence quenching in GRK2 counter-screen | Carboxyfluorescein RNA aptamer on beads, flow cytometry quenching; active compounds read low | fluorescence response (% of DMSO), % at 10 µM | 2,000 tested, under 10 active | shares compounds with GRK2 aptamer HTS;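 active = compounds that quench the bead-bound fluorescent RNA probe, cutting fluorescence to under half of the solvent control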;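 note: counterscreen run without GRK2 so only probe quenching by compound is measured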
GRK2 CP2: human GRK2 inhibition confirmation, cherry pick 2; shares compounds with GRK2 aptamer HTS; bead-bound GRK2, FAM-aptamer displacement, flow cytometry; inhibition of aptamer binding, % at 10 µM; 360 tested, under 10 active;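 active = inhibition of aptamer binding above 40%, about triple the noise seen with nonglowing compounds, on plates passing quality control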;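 note: negative values mostly come from compounds that fluoresce themselves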
FAM quench CP2: quenches fluorescent RNA aptamer, GRK2 hit artifact; shares compounds with GRK2 aptamer HTS; carboxyfluorescein RNA aptamer beads, flow cytometry quenching; active compounds read low; fluorescence response vs DMSO, % at 10 µM; 360 tested, under 10 active;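 active = response vs DMSO under 50%, meaning signal dropped by over half, treated as fluorescence quencher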;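 note: labelled aptamer on streptavidin beads without GRK2 as a quench counter-screen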
Hits are given with their value; - = inactive; . = no result given. Shown are actives, neighbours in structure and some others; about 1.3% of the full set was active somewhere.

SMILES | MEX-5 binding | GRK2 aptamer HTS | C-LANA FP | T cell modulator | Keap1-Nrf2 PPI | EBV gp42 block | GRK2 inh confirm | Aptamer quench SP | GRK2 CP2 | FAM quench CP2 | others
CCN(CC)S(=O)(=O)c1ccc(N2CCOCC2)c(NC(=O)COc2ccccc2C#N)c1 | - | - | - | - | - | - | . | . | . | .
COC(=O)C(N)Cc1ccc(O)c(O)c1 (stereo unspecified) | - | - | - | - | - | - | . | . | . | .
Cc1cc(=O)oc2cc(OCC(=O)N/N=C/c3cc([N+](=O)[O-])ccc3O)ccc12 | - | 75.0 | - | - | - | 91.5 | - | - | . | .
C=C(C)C(=O)Nc1cccc(C2=NOC3(C2)C[C@@H](C(N)=O)N(C(=O)c2cc([N+](=O)[O-])cc([N+](=O)[O-])c2)C3)c1 (stereo partly specified) | - | 79 | - | - | - | - | 57 | - | . | . | Aptamer quench=-
O=Cc1c(Sc2ccccc2)nc2ccccn2c1=O | - | - | - | - | - | - | . | . | . | .
Nc1nc(N(Cc2ccccc2)Cc2ccccc2)nc(C(F)(F)F)n1 | . | 43.0 | - | - | - | . | . | . | - | -
O=C(C[n+]1cnn(CC(=O)c2ccc(Cl)cc2Cl)c1)c1ccc([N+](=O)[O-])cc1 | - | 59.0 | - | - | - | - | - | - | . | .
CC(=C/c1ccccc1)/C=N/N1CCN(Cc2ccc(C)cc2)CC1 | - | - | - | - | - | - | . | . | . | .
COc1cccc(/C=C2\SC(=S)N(CCC(=O)NCCc3ccc(O)cc3)C2=O)c1 | - | - | - | - | - | . | . | . | . | .
COc1ccc(-c2nn(-c3ccccc3)cc2CNCc2cccnc2)c(F)c1 | - | 47 | - | - | - | - | - | - | . | .
CCC(=O)Nc1cccc(C2=NOC3(C2)C[C@H](C(N)=O)N(C(=O)CC#N)C3)c1 (stereo partly specified) | - | - | - | - | - | - | . | . | - | -
O=C(Nc1cnccn1)c1cccs1 | - | - | - | - | - | - | . | . | . | .
CCN(CC)c1ccc2cc(C(C)=O)c(=O)oc2c1 | - | - | - | - | - | - | . | . | . | .
O=c1c2ccccc2nnn1COc1cccc2ccccc12 | - | - | - | - | - | - | . | . | . | .
CC[C@]12c3[nH]c4cc(-c5ccco5)ccc4c3CCN1C(=O)[C@@H](CC(=O)NCCN1CCOCC1)C[C@@H]2C(=O)N1CCN(C(=O)c2ccco2)CC1 | . | - | - | . | - | . | . | . | . | .
CC1CC(C)CN(S(=O)(=O)N2CCCC(C(=O)NCc3ccccc3Cl)C2)C1 (stereo unspecified) | - | - | - | - | - | . | - | - | . | .
COCCCNCCCCOc1ccc(Br)cc1Cl | - | 41.0 | - | - | - | - | . | . | - | -
Cc1ccccc1C(=O)NCCc1nnc(SCC(=O)Nc2nc(-c3ccccc3)cs2)n1C | - | 55.0 | - | - | - | - | - | - | . | .
O=C(NN1C(=O)NC2(CCCCC2)C1=O)c1ccc(Cl)s1 | . | - | - | - | - | . | . | . | . | .
O=C(CN(Cc1ccccc1)S(=O)(=O)c1ccc(Br)cc1)NCc1ccco1 | - | - | - | - | - | - | . | . | . | .
Cc1cc(=O)n2nc(N3CCCC(C(=O)NCc4ccccc4Cl)C3)sc2n1 (stereo unspecified) | . | - | - | - | - | . | - | - | . | .
Cc1ccc(S(=O)(=O)c2c(N)n(Cc3ccco3)c3nc4ccccc4nc23)cc1C | - | - | - | - | - | - | . | . | . | .
CC(=O)Nc1cc(C)c2nc(NC(C)=O)sc2c1 | - | - | - | - | - | - | . | . | . | .
COCCNC(=O)c1c[nH]c2ccc(S(=O)(=O)Nc3ccc(F)cc3F)cc2c1=O | - | 91.0 | - | - | - | . | - | - | . | .
COc1ccc2cc(C(=O)N3CCC(Cc4ccccc4)CC3)[nH]c2c1 | - | - | - | - | - | . | . | . | . | .
SMILES | MEX-5 binding | GRK2 aptamer HTS | C-LANA FP | T cell modulator | Keap1-Nrf2 PPI | EBV gp42 block | GRK2 inh confirm | Aptamer quench SP | GRK2 CP2 | FAM quench CP2 | others
CCCOc1ccc(N2C(=O)CC(N3CCN(S(=O)(=O)c4ccccc4)CC3)C2=O)cc1 (stereo unspecified) | - | - | - | - | - | - | . | . | . | .
O=C(CSc1ccc([N+](=O)[O-])cc1)Nc1nnc(C2CC2)s1 | . | - | - | - | - | . | . | . | . | .
COC(=O)c1ccc(S(=O)(=O)N2CCC(C(N)=O)CC2)n1C | - | - | - | - | - | - | . | . | . | .
CC(C)Sc1nc2c([nH]1)c(=N)ncn2Cc1ccccc1 | - | 81.0 | - | - | - | - | - | - | . | .
CSc1ccc(C2CC(=O)Nc3c2c(=O)n(C)c(=O)n3C)cc1 (stereo unspecified) | - | 85 | - | - | - | - | - | - | . | .
CCCSc1nc2sc3c(c2c(=O)[nH]1)CCN(Cc1ccccc1)C3 | - | - | - | - | - | - | . | . | . | .
O=C(CSc1cn(CCNC(=O)c2cccs2)c2ccccc12)NC1CCCCC1 | - | - | - | - | - | - | . | . | - | -
C/C=C(/C)C(=O)OC1c2c(ccc3ccc(=O)oc23)OC(C)(C)C1OC(=O)/C(C)=C\C (stereo unspecified) | - | 70 | - | - | - | - | - | - | . | .
COCCNC(=O)c1c[nH]c2ccc(S(=O)(=O)Nc3ccccc3F)cc2c1=O | - | 70.0 | - | - | - | . | - | - | . | .
Cc1ccc(C(c2sc3ncnn3c2O)N2CCCCC2)cc1 (stereo unspecified) | - | - | - | - | - | - | . | . | . | .
Cc1cc(CNCc2cn(C)nc2-c2ccc(Oc3ccccc3)cc2)on1 | - | 100.0 | - | - | - | - | - | - | . | .
COc1ccc(-c2cc(C(=O)NCc3ccc(Cl)cc3)no2)cc1OC | - | - | - | - | - | - | - | - | . | .
COc1cccc(NC(=O)CCCCCN2C(=O)[C@@H]3Cc4ccccc4CN3C2=O)c1 | - | - | - | - | - | . | - | - | . | .
O=C(Oc1c(-c2ccccc2)oc2ccccc2c1=O)c1ccccc1 | - | - | - | - | - | - | . | . | . | .
